{
  "source": "ChEMBL document CHEMBL1157327",
  "about": "“Antimicrobial dialkylresorcinols from Pseudomonas sp. Ki19” (2006)",
  "type_in_all_cases": "functional",
  "key": {"[1]": {"tested_on": "Staphylococcus aureus", "assay": "Antibacterial activity against Staphylococcus aureus assessed as total inhibition of cell growth/spore germination after 24 hrs", "how_it_was_run": "(§1)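 Microtiter-plate cell growth inhibition, compounds tested up to 100 µg/mL, incubated at 37 °C for 24 h. Total inhibition was taken as full inhibition of growth. Tests run in triplicate and repeated once.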"}, "[2]": {"tested_on": "Aspergillus fumigatus", "assay": "Antifungal activity against Aspergillus fumigatus assessed as detectable inhibition of growth after 96 hrs", "how_it_was_run": "(§2)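 Spore germination/growth inhibition was read in microtiter plates with compounds up to 100 µg/mL. Plates were incubated in darkness at 27-28 °C: D. sorokiniana 48 h, F. culmorum 72 h, A. fumigatus 96 h. Visual scores ran from 3 (full inhibition, like sterile medium) through 1 (detectable) to 0 (like untreated spore suspension). Triplicates, repeated once.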"}, "[3]": {"tested_on": "Aspergillus fumigatus", "assay": "Antifungal activity against Aspergillus fumigatus assessed as total inhibition of cell growth/spore germination after 96 hrs", "how_it_was_run": "as §2"}, "[4]": {"tested_on": "Staphylococcus aureus", "assay": "Antibacterial activity against Staphylococcus aureus assessed as detectable inhibition of growth after 24 hrs", "how_it_was_run": "as §1"}, "[5]": {"tested_on": "Fusarium culmorum", "assay": "Antifungal activity against Fusarium culmorum assessed as total inhibition of cell growth/spore germination after 72 hrs", "how_it_was_run": "as §2"}, "[6]": {"tested_on": "Drechslera", "assay": "Antifungal activity against Drechslera sorokiniana assessed as detectable inhibition of growth after 48 hrs", "how_it_was_run": "as §2"}, "[7]": {"tested_on": "Fusarium culmorum", "assay": "Antifungal activity against Fusarium culmorum assessed as detectable inhibition of growth after 72 hrs", "how_it_was_run": "as §2"}, "[8]": {"tested_on": "Candida albicans", "assay": "Antifungal activity against Candida albicans assessed as total inhibition of cell growth/spore germination after 24 hrs", "how_it_was_run": "as §1"}, "[9]": {"tested_on": "Candida albicans", "assay": "Antifungal activity against Candida albicans assessed as detectable inhibition of growth after 24 hrs", "how_it_was_run": "as §1"}, "[10]": {"tested_on": "Drechslera", "assay": "Antifungal activity against Drechslera sorokiniana assessed as total inhibition of cell growth/spore germination after 48 hrs", "how_it_was_run": "as §2"}, "[11]": {"tested_on": "Pseudomonas savastanoi pv. savastanoi", "assay": "Antibacterial activity against Pseudomonas savastanoi pv. savastanoi CCM 3580 assessed as detectable inhibition of growth after 24 hrs", "details": "CCM 3580, 24 h", "how_it_was_run": "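Microtiter-plate bioassay of cell growth inhibition; compounds tested up to 100 µg/mL; plates incubated in darkness at 27-28 °C for 24 h; growth scored visually on a 0-3 scale (3 full inhibition like sterile-medium control, 1 detectable inhibition, 0 like untreated cell suspension); value is lowest concentration giving detectable inhibition; triplicate, repeated once.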"}},
  "data": [
    {"compound": "CN[C@@H]1[C@H](O[C@H]2[C@H](O[C@H]3[C@H](O)[C@@H](O)[C@H](N=C(N)N)[C@@H](O)[C@@H]3N=C(N)N)O[C@@H](C)[C@]2(O)C=O)O[C@@H](CO)[C@H](O)[C@H]1O", "note": "[STREPTOMYCIN]", "values": [
      {"measurement": "MIC", "setting": "[1]", "result": 10, "unit": "µg/mL"}
    ]},
    {"compound": "CCCCCCc1c(O)cc(CCC)cc1O", "values": [
      {"measurement": "MIC", "setting": "[2]", "result": 10, "unit": "µg/mL"},
      {"measurement": "MIC", "setting": "[3]", "result": 50, "unit": "µg/mL"},
      {"measurement": "MIC", "setting": "[4]", "result": 2, "unit": "µg/mL"},
      {"measurement": "MIC", "setting": "[5]", "result": 50, "unit": "µg/mL"},
      {"measurement": "MIC", "setting": "[6]", "result": 50, "unit": "µg/mL"},
      {"measurement": "MIC", "setting": "[7]", "result": 10, "unit": "µg/mL"},
      {"measurement": "MIC", "setting": "[8]", "result": 50, "unit": "µg/mL"},
      {"measurement": "MIC", "setting": "[1]", "result": 3, "unit": "µg/mL"}
    ]},
    {"compound": "CCCCc1c(O)cc(CCC)cc1O", "values": [
      {"measurement": "MIC", "setting": "[2]", "result": 50, "unit": "µg/mL"},
      {"measurement": "MIC", "setting": "[5]", "result": 50, "unit": "µg/mL"},
      {"measurement": "MIC", "setting": "[9]", "result": 50, "unit": "µg/mL"},
      {"measurement": "MIC", "setting": "[6]", "result": 50, "unit": "µg/mL"},
      {"measurement": "MIC", "setting": "[1]", "result": 5, "unit": "µg/mL"}
    ]},
    {"compound": "C[C@@H]1[C@H](O)[C@@H](C)/C=C/C=C/C=C/C=C/C=C/C=C/C=C/[C@H](O[C@@H]2O[C@H](C)[C@@H](O)[C@H](N)[C@@H]2O)C[C@@H]2O[C@](O)(C[C@@H](O)C[C@@H](O)[C@H](O)CC[C@@H](O)C[C@@H](O)CC(=O)O[C@H]1C)C[C@H](O)[C@H]2C(=O)O", "note": "[AMPHOTERICIN B]", "values": [
      {"measurement": "MIC", "setting": "[10]", "result": 4, "unit": "µg/mL"},
      {"measurement": "MIC", "setting": "[3]", "result": 40, "unit": "µg/mL"},
      {"measurement": "MIC", "setting": "[5]", "result": 40, "unit": "µg/mL"},
      {"measurement": "MIC", "setting": "[8]", "result": 40, "unit": "µg/mL"}
    ]},
    {"compound": "CCCCCCc1c(O)cc(C)cc1O", "values": [
      {"measurement": "MIC", "setting": "[2]", "result": 10, "unit": "µg/mL"},
      {"measurement": "MIC", "setting": "[10]", "result": 50, "unit": "µg/mL"},
      {"measurement": "MIC", "setting": "[3]", "result": 50, "unit": "µg/mL"},
      {"measurement": "MIC", "setting": "[4]", "result": 1, "unit": "µg/mL"},
      {"measurement": "MIC", "setting": "[5]", "result": 50, "unit": "µg/mL"},
      {"measurement": "MIC", "setting": "[9]", "result": 50, "unit": "µg/mL"},
      {"measurement": "MIC", "setting": "[7]", "result": 10, "unit": "µg/mL"},
      {"measurement": "MIC", "setting": "[1]", "result": 2, "unit": "µg/mL"}
    ]},
    {"compound": "CCCCCCc1c(O)cc(CCCCC)cc1O", "note": "[RESORSTATIN]", "values": [
      {"measurement": "MIC", "setting": "[2]", "result": 50, "unit": "µg/mL"},
      {"measurement": "MIC", "setting": "[11]", "result": 50, "unit": "µg/mL"},
      {"measurement": "MIC", "setting": "[4]", "result": 6, "unit": "µg/mL"},
      {"measurement": "MIC", "setting": "[5]", "result": 50, "unit": "µg/mL"},
      {"measurement": "MIC", "setting": "[9]", "result": 50, "unit": "µg/mL"},
      {"measurement": "MIC", "setting": "[6]", "result": 50, "unit": "µg/mL"},
      {"measurement": "MIC", "setting": "[1]", "result": 7, "unit": "µg/mL"}
    ]},
    {"compound": "CCCCCCC1=C(O)C(=O)C(CCCCC)=CC1=O", "values": [
      {"measurement": "MIC", "setting": "[8]", "result": 100, "unit": "µg/mL"},
      {"measurement": "MIC", "setting": "[1]", "result": 100, "unit": "µg/mL"}
    ]},
    {"compound": "C=CCOC(Cn1ccnc1)c1ccc(Cl)cc1Cl", "note": "(stereo not drawn) [ENILCONAZOLE]", "values": [
      {"measurement": "MIC", "setting": "[10]", "result": 0.1, "unit": "µg/mL"},
      {"measurement": "MIC", "setting": "[3]", "result": 5, "unit": "µg/mL"},
      {"measurement": "MIC", "setting": "[5]", "result": 5, "unit": "µg/mL"}
    ]}
  ]
}
